The record followed here is ChEMBL document CHEMBL1134538, “Peptide folding induces high and selective affinity of a linear and small beta-peptide to the human somatostatin receptor 4” (J Med Chem, 2001).

The term pKD denotes the KD on a negative log10 scale, so that one unit is a factor of ten. A higher pKD goes with a small KD.

The structures appear in SMILES notation. Positions of bridges follow the written chain, without caps; N, C: chain ends. Non-standard residues stand in square brackets, D forms with d. Residues, ends and D or L forms follow the SMILES beside them. *: point of attachment. Threoninol(2S,3R) = C[C@@H](O)[C@H](CO)N*

What all share (type): cell-based
In assay [1] the target is Somatostatin receptor type 5 (Homo sapiens) (UniProt P35346). In words: Binding assay at human somatostatin receptor 5 (hsst5) expressed in CCL-39 cells using LTT-CST-14-(Tyr10) as radioligand. The essentials: (§1)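 Chinese hamster lung fibroblast CCL39 cells stably expressing each hsst receptor; crude membrane homogenates in 10 mM HEPES pH 7.5, 0.5% BSA, 5 mM MgCl2, 5 mg/mL bacitracin. Vacuum filtration, bound radioactivity counted. Triplicate curves fitted by nonlinear regression; pKD reported.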
Somatostatin receptor type 5 (Homo sapiens), sequence (P35346 whole entry): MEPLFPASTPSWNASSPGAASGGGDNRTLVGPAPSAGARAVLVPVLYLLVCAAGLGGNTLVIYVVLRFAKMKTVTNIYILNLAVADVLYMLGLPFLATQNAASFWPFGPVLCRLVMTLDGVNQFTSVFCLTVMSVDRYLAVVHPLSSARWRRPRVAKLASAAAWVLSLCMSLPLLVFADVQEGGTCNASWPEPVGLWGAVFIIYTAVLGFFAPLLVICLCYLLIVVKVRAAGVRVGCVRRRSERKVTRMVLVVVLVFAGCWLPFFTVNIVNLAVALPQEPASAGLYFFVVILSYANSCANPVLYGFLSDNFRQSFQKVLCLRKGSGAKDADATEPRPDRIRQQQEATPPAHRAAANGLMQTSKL

The target in assay [2] is Somatostatin receptor type 3 (Homo sapiens) (UniProt P32745). In words: Binding assay at human somatostatin receptor 3 (hsst3) expressed in CCL-39 cells using LTT-CST-14-(Tyr10) as radioligand. The essentials: (§2)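 Chinese hamster lung fibroblast CCL39 cells stably expressing each hsst receptor; crude membrane homogenates in 10 mM HEPES pH 7.5, 0.5% BSA, 5 mM MgCl2, 5 mg/mL bacitracin. Competition against 25-50 pM [125I][Tyr10]CST14; 1 µM SRIF14 defines nonspecific binding. Vacuum filtration, bound radioactivity counted. Triplicate curves fitted by nonlinear regression; pKD reported.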
Somatostatin receptor type 3 (Homo sapiens), sequence (P32745 whole entry): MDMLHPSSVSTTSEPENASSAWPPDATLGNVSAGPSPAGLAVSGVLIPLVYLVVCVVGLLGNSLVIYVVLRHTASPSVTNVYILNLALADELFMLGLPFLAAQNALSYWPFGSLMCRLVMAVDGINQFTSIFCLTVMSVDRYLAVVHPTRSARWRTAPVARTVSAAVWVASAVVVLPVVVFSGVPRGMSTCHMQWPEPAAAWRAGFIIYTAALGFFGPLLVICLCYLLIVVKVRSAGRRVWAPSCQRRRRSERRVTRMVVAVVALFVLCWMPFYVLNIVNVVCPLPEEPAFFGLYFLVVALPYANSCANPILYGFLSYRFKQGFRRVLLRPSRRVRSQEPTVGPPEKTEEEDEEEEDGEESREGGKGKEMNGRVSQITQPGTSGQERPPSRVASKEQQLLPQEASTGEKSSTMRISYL

The target of assay [3] is Somatostatin receptor type 4 (Homo sapiens) (UniProt P31391). Nature of the assay: Binding assay at human somatostatin receptor 4 (hsst4) expressed in CCL-39 cells using LTT-CST-14-(Tyr10) as radioligand. The method, boiled down: as §1
Somatostatin receptor type 4 (Homo sapiens), sequence (P31391 whole entry): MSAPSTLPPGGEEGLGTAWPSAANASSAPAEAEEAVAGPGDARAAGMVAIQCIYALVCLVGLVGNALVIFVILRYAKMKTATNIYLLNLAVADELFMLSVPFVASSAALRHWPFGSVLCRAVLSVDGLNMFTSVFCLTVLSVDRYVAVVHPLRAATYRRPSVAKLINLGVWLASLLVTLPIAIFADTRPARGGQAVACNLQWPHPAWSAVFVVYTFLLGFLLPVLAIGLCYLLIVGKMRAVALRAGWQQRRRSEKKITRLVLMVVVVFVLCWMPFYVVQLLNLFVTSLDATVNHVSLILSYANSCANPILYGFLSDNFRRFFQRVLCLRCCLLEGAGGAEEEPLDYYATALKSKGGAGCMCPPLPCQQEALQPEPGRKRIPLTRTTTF
Assay [4] deals with Somatostatin receptor type 2 (Homo sapiens) (UniProt P30874). In words: Binding assay at human somatostatin receptor 2 (hsst2) expressed in CCL-39 cells using LTT-CST-14-(Tyr10) as radioligand. The essentials: as §1
Somatostatin receptor type 2 (Homo sapiens), sequence (P30874 whole entry): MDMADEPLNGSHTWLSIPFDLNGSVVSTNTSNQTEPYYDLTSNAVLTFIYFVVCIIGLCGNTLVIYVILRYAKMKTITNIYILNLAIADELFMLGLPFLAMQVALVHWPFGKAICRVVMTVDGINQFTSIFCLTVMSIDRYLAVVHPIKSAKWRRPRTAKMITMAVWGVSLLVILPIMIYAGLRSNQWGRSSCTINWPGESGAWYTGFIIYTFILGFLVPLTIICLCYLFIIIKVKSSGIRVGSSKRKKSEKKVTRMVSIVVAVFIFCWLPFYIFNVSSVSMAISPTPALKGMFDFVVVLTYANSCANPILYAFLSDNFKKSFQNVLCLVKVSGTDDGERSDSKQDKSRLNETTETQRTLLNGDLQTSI
Assay [5] deals with Somatostatin receptor type 1 (Homo sapiens) (UniProt P30872). Nature of the assay: Binding assay at human somatostatin receptor 1 (hsst1) expressed in CCL-39 cells using LTT-CST-14-(Tyr10) as radioligand. The method, boiled down:
as §2

Somatostatin receptor type 1 (Homo sapiens), sequence (P30872 whole entry): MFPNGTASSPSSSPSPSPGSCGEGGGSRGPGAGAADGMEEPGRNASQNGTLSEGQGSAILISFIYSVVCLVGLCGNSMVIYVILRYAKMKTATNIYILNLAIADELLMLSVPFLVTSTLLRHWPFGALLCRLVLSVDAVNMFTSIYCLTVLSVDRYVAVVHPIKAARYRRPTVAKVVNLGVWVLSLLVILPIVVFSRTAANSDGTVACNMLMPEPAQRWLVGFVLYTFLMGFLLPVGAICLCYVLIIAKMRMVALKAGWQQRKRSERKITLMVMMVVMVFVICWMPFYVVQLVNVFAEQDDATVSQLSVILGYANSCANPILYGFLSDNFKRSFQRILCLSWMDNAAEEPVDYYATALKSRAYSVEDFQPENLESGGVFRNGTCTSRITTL

For the compound `CC(=O)N[C@H](C(=O)N[C@@H](CCCCN)C(=O)N[C@@H](Cc1c[nH]c2ccccc12)C(=O)N[C@@H](Cc1ccccc1)C(N)=O)[C@@H](C)O` (Ac-TKWF-NH2), the pKD in assay [1] is under 4; in assay [2] it was under 5; in assay [3] it was under 5; in assay [4], under 4; in assay [5], under 4.
`C[C@@H](O)[C@H](CO)NC(=O)[C@@H]1CSSC[C@H](NC(=O)[C@H](N)Cc2ccccc2)C(=O)N[C@@H](Cc2ccccc2)C(=O)N[C@H](Cc2c[nH]c3ccccc23)C(=O)N[C@@H](CCCCN)C(=O)N[C@@H]([C@@H](C)O)C(=O)N1` (H-[dF]CF[dW]KTC-{Threoninol(2S,3R)}; disulfide 2-7) showed a pKD in assay [2] of 8.6.
Regarding `CC(=O)N[C@H](CC(=O)N[C@@H](CCCCN)CC(=O)N[C@H](CC(=O)N[C@H](CC(N)=O)Cc1ccccc1)Cc1c[nH]c2ccccc12)[C@@H](C)O`, the pKD is under 4 in assay [1]; under 5 in assay [2]; under 4 in assay [3]; under 4 in assay [4]; under 4 in assay [5].
As to `CC(=O)N[C@H](CC(=O)NC[C@H](CCCCN)C(=O)N[C@H](CC(=O)N[C@H](CC(N)=O)Cc1ccccc1)Cc1c[nH]c2ccccc12)[C@@H](C)O`, the pKD in assay [1] was under 5; in assay [2], under 5; in assay [3], 7.08; in assay [4], under 5; in assay [5], 4.88.
